In ChEMBL document CHEMBL4765235, “Discovery of N-[Bis(4-methoxyphenyl)methyl]-4-hydroxy-2-(pyridazin-3-yl)pyrimidine-5-carboxamide (MK-8617), an Orally Active Pan-Inhibitor of Hypoxia-Inducible Factor Prolyl Hydroxylase 1-3 (HIF PHD1-3) for the Treatment of Anemia” (J Med Chem, 2016):
pIC50: −log10 of the molar value. Calls of active or inactive are those of the source. The rule behind the calls is not given here.

Legend:
[1] = Drug metabolism in dog liver microsomes assessed as O-demethylated metabolite formation; format: ADME, Canis lupus familiaris, Microsome
[2] = Toxicity in Sprague-Dawley rat assessed as change in hemoglobin levels at 15 mg/kg, po QD administered for 4 weeks and measured post last dose; format: organism-based; conditions: in vivo, 672 h
[3] = molecular target: Voltage-gated inwardly rectifying potassium channel KCNH2 (Homo sapiens, UniProt Q12809); assay: Inhibition of human ERG
Sequence of Voltage-gated inwardly rectifying potassium channel KCNH2 (Q12809 whole entry): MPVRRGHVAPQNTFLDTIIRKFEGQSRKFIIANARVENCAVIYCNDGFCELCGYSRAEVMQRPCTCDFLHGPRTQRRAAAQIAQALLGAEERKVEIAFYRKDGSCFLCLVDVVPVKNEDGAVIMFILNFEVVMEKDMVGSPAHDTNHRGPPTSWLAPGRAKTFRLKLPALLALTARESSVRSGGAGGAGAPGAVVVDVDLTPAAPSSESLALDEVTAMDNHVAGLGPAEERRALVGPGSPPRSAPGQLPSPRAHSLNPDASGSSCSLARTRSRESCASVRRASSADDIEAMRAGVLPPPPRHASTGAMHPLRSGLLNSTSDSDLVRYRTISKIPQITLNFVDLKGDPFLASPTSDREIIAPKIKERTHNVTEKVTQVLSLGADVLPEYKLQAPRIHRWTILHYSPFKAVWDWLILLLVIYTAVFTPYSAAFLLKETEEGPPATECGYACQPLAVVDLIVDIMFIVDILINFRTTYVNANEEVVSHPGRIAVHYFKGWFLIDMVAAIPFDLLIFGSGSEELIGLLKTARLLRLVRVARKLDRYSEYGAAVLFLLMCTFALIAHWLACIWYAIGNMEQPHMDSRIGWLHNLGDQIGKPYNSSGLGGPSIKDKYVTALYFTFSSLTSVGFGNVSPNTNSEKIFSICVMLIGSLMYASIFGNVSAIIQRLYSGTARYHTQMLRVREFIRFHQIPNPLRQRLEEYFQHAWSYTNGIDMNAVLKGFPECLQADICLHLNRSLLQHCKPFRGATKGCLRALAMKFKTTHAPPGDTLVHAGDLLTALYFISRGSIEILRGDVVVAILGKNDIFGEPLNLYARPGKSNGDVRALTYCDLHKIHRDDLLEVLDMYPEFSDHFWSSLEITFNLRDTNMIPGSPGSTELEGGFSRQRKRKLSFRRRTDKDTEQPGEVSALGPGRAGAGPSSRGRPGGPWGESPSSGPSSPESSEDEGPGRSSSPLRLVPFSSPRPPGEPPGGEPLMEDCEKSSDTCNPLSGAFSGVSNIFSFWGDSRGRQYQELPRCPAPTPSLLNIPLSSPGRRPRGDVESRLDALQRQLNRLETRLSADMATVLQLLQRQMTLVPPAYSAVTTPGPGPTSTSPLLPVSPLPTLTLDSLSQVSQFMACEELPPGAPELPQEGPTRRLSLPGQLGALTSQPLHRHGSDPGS

Rattus norvegicus = organism: Rattus norvegicus; conditions: Sprague-Dawley, dose 5-15 mg/kg
[4] = Metabolic stability in rat liver microsomes assessed as metabolic turnover at 10 uM measured after 60 mins in presence of NADPH; format: ADME, Microsome; conditions: read-out: Drug metabolism
Method in brief: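 Tritiated compound incubated with rat or monkey liver microsomes supplemented with NADPH; metabolic turnover monitored.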

[5] = Metabolic stability in dog liver microsomes assessed as metabolic turnover at 10 uM measured after 60 mins in presence of NADPH; format: ADME, Canis lupus familiaris, Microsome; conditions: read-out: Drug metabolism
Method in brief: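 Tritiated compound incubated with liver microsomes with NADPH added; metabolic turnover monitored.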

## COc1ccc(C(NC(=O)c2cnc(-c3cccnn3)nc2O)c2ccc(OC)cc2)cc1
[1]
  Drug metabolism: Metabolite_Detected
[2]
  Activity: 7.6 g/dL
[3]
  pIC50: < 4.52
Rattus norvegicus
  inhibition: Active
[4]
  metabolised at 1 h, 10 µM: < 10%
[5]
  metabolised at 1 h, 10 µM: < 10%
